# From PubChem BioAssay
# The list is not random: actives were taken first. Their share in the collection is about 2.3%.
# TRPC6 inh = mouse TRPC6 channel inhibition | Q61143 | HEK293-TRPC6, membrane potential dye, ACh-evoked depolarization; hits give low values | B-score at 10 µM | 310,000 tested, 1.1% active;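 active means B-score under library mean minus 3 SD, initial fluorescence not abnormally high, positive integrated signal ratio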;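 further: B-score derived from integrated fluorescence ratio over the kinetic read; more negative B-score means stronger inhibition of depolarization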
# TRPC4 block = blocks the mouse TRPC4 cation channel | HEK293 TRPC4beta/mu-opioid, DAMGO-evoked Fluo4 calcium flux; hits give low values | B-score at 10 µM | 300,000 tested, 0.39% active | AID 2247;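 active means B-score over 3 SD under the library average, no early fluorescence shift, positive overall ratio signal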
# Target sequence (Q9QUQ5 whole entry, looked up): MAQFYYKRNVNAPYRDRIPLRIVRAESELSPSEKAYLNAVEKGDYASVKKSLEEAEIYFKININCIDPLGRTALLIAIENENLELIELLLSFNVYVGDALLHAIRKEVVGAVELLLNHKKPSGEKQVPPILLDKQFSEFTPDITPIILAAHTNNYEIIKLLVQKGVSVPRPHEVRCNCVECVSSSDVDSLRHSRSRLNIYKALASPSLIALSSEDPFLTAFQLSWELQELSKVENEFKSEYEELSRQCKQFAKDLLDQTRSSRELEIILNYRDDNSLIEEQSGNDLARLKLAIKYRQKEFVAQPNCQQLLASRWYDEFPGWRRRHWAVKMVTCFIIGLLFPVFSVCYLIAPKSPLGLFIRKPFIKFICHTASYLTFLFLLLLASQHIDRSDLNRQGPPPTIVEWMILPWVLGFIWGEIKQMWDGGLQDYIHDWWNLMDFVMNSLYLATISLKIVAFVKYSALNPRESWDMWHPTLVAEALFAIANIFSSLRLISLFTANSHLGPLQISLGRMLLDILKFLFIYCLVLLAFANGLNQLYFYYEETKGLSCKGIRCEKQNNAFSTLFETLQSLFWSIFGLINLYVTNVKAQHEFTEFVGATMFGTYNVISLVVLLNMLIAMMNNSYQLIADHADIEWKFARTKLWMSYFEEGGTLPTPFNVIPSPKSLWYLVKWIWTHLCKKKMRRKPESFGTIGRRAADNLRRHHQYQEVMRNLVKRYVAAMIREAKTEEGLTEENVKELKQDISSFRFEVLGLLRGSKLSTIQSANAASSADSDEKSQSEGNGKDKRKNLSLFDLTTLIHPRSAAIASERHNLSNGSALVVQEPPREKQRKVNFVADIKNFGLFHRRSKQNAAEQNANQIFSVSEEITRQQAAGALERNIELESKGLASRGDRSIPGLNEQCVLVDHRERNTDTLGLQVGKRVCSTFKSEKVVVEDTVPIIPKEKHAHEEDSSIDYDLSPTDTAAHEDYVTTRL
#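 Material: HEK293 cells with stable TRPC4beta plus mu-opioid receptor expression / Probe or stimulus: DAMGO in two steps, submaximal then maximal / Compound: single concentration per test compound / Technique: kinetic Fluo4 fluorescence imaging of calcium influx / Read-out: per-well B score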
# TRPC6 activator = mouse TRPC6 channel activation; B-score at 10 µM; HEK293-TRPC6 membrane potential dye fluorescence; hits give high values; Q61143; 310,000 tested, 0.13% active; AID 2550;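 active means B-score of the integrated fluorescence ratio above library mean plus 3 SD, and starting fluorescence ratio within library mean plus 5 SD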;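 further: higher score means more depolarization so channel activation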
# TRPC4 PAM = TRPC4 (mouse) allosteric potentiation; B-score at 10 µM; Q9QUQ5; HEK293 TRPC4beta/mu-opioid, DAMGO EC20, Fluo-4 Ca2+ flux; hits give high values; 310,000 tested, 0.42% active;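 active means B-score of calcium response area above 5 SD of library B-scores, with initial fluorescence ratio within 5 SD of library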;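 further: B-score of integrated fluorescence ratio over time as area under calcium response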
# TRPC4 agonist = activators of mouse TRPC4 channel; 310,000 tested, 0.49% active; B-score at 10 µM; HEK293 TRPC4beta/mu-opioid, Fluo4 calcium fluorescence; hits give high values;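 active means B-score above 5 SD of library B-scores, and initial fluorescence ratio not above library mean plus 5 SD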;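 further: positive B-score marks a calcium rise read as TRPC4 activation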
#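 system = HEK293 cells stably co-expressing mouse TRPC4beta and mu-opioid receptor | schedule = Fluo4 dye loading 45 min at room temperature, 110 s recording | measure = B-scored integrated calcium fluorescence ratio | signal = Fluo4 calcium-sensitive dye fluorescence, kinetic, 1 Hz baseline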
# TRPC4 spec 2 = second selectivity test of TRPC6 inhibitors: effect on mouse TRPC4; shares compounds with TRPC6 inh; HEK293 TRPC4/MOR, membrane potential dye fluorescence; channel activated by saturating DAMGO dose; inhibition, % at 10 µM; 920 tested, 42% active; AID 2776;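 active means compounds whose fluorescence signal differed from control wells by over 3 SD, either direction, in both duplicate plates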
# TRPC4 spec = tests whether TRPC6 inhibitors also affect mouse TRPC4. shares compounds with TRPC6 inh. HEK293 TRPC4/mu-opioid, membrane potential fluorescence. activity change, negative = inhibition, % at 10 µM. 920 tested, 61% active;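 active means rise or fall in signal beyond 3 SD of buffer-only wells in both replicate plates, either sign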;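 further: integrated kinetic ratio of fluorescence range over baseline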
# HEK293 MPD ctr 2-1 = second check of TRPC6 inhibitor effects in parental HEK293 cells | shares compounds with TRPC6 inh | signal change vs control, % at 10 µM | AID 2779 | parental HEK293 membrane potential dye fluorescence; maximal acetylcholine challenge after compound addition | 920 tested, 31% active;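 active means membrane potential signal moving either way by over 3 SD of the maximum-effect control, in both duplicate plates, meaning non-specific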
# HEK293 MPD ctr-1 = checks TRPC6 inhibitor effects in parental HEK293 cells. shares compounds with TRPC6 inh. parental HEK293 membrane potential dye fluorescence. membrane potential signal change, % at 10 µM. 920 tested, 60% active. AID 2780;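 active means membrane potential signal shifting up or down by more than 3 SD of buffer-only wells, on both duplicate plates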
# HEK293 MPD ctr-2 = checks TRPC6 modulator effects in parental HEK293 cells; shares compounds with TRPC6 inh; membrane potential dye fluorescence; membrane potential signal change, % at 10 µM; 2,400 tested, 51% active;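 active means membrane potential signal moves up or down beyond 5 SD from buffer-only wells, on both duplicate plates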
# HEK293 MPD ctr 2-2 = parental HEK293 nonspecific activity of TRPC6 modulators, second screen; shares compounds with TRPC6 inh; membrane potential dye fluorescence; after compound, maximal acetylcholine stimulation; inhibition, % at 10 µM; 2,400 tested, 14% active;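 active means membrane potential signal drops by more than 5 SD from the mean control signal, in both duplicate plates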;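 further: plate controls were acetylcholine ECmax control wells for no effect and buffer only wells for full effect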
# TRPC4/MOR mod = selectivity of TRPC6 modulators against mouse TRPC4; percent change from control (negative = decrease, positive = increase), % at 10 µM; shares compounds with TRPC6 inh; AID 488927; HEK293 TRPC4/mu-opioid, membrane potential fluorescence; 2,400 tested, 69% active;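 active means membrane potential signal moved up or down beyond 5 SD of buffer control wells, in both duplicate plates, actives on both sides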;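 further: plate controls were assay buffer wells for no effect and DAMGO maximal-effect wells for full effect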
# TRPC4/MOR inh 2 = second check of whether TRPC6 modulators also affect mouse TRPC4. shares compounds with TRPC6 inh. HEK293 TRPC4/mu-opioid, membrane potential dye fluorescence; stimulated with maximal-effect DAMGO. inhibition, % at 10 µM. 2,400 tested, 55% active. AID 488928;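 active means drop in membrane potential signal beyond 5 SD of the control wells in both duplicate plates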;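 further: TRPC4 counter screen for TRPC6 hits run under conditions tuned for TRPC6 not TRPC4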
# TRPC6 block conf = confirmation of mouse TRPC6 inhibitors; inhibition, % at 10 µM; 3,300 tested, 43% active; HEK293-TRPC6, membrane potential dye, ACh-evoked depolarization; AID 488960; shares compounds with TRPC6 inh;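 active means fluorescence ratio falls more than 5 SD below the full-stimulation control mean, in both duplicate runs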;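 further: integrated fluorescence ratio of peak minus minimum over baseline after agonist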
# TRPC6 act conf = mouse TRPC6 activator confirmation; shares compounds with TRPC6 inh; HEK293-TRPC6 membrane potential dye fluorescence, FDSS; activation, % at 10 µM; 2,800 tested, 11% active; AID 488961;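 active means ratio signal rise beyond 5 SD above unstimulated control wells' mean, seen in both duplicate runs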;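 further: plate controls were buffer EC0 wells for no effect and acetylcholine ECmax response for full effect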
# The depositor's hits bear a star; i = inactive; / = no result given.
SMILES,TRPC6 inh,TRPC4 block,TRPC6 activator,TRPC4 PAM,TRPC4 agonist,HEK293 MPD ctr-2,HEK293 MPD ctr 2-2,TRPC4/MOR mod,TRPC4/MOR inh 2,TRPC6 block conf,TRPC6 act conf,others
C=C(C)Cc1c(C)c(C#N)c2nc3ccccc3n2c1NCCCN(C)C,-7.2*,i,i,i,i,/,/,/,/,i,i,TRPC4 spec 2=48%*;TRPC4 spec=-16%*;HEK293 MPD ctr 2-1=i;HEK293 MPD ctr-1=-354%*
O=C(/C=C/c1c(Cl)nc2ccccn12)Nc1ccc(F)cc1,i,i,i,i,i,/,/,/,/,/,/,
O=[N+]([O-])c1cc(/C=N/n2cnnc2)ccc1N1CCCC1,-5.2*,i,i,i,i,-76%*,i,-15%*,i,i,i,
COc1ccc(C)c2sc(N(CCN(C)C)C(=O)c3cccc(N4C(=O)CCC4=O)c3)nc12,-6.4*,i,i,i,68*,i,i,-18%*,44%*,i,i,
CN(C)C(=O)c1c([N+](=O)[O-])c(C(C)(C)C)nn1C,-6.2*,i,i,i,i,i,i,i,i,i,i,
OCC1(CCc2ccccc2)CCN(Cc2c(F)ccc(F)c2F)CC1,i,i,i,i,i,/,/,/,/,/,/,
c1ccc(Cn2c3ccccc3c3nnc(SCCN4CCCCC4)nc32)cc1,i,i,i,i,i,/,/,/,/,/,/,
CCOc1ccc(NC(=S)NCc2ccc3[nH]c(C)cc3c2)cc1,-8.1*,i,i,i,i,/,/,/,/,i,i,TRPC4 spec 2=i;TRPC4 spec=-9.5%*;HEK293 MPD ctr 2-1=i;HEK293 MPD ctr-1=-150%*
COc1ccc(-c2nc3cnccn3c2Nc2ccc(C)cc2)cc1,-6.2*,i,i,i,i,-70%*,i,-16%*,84%*,61%*,i,
Cc1ccc2nc(N(CCCN(C)C)C(=O)c3ccc(S(=O)(=O)N4CCc5ccccc5C4)cc3)sc2c1,i,i,i,i,129*,/,/,/,/,/,/,
CCN(CC)CCOc1ccc(/C(=C(\Cl)c2ccccc2)c2ccccc2)cc1,i,i,i,i,i,/,/,/,/,/,/,
Cc1ccc2nc3c(c(N)c2c1)CCN3C,-7.1*,-7*,i,i,i,/,/,/,/,58%*,i,TRPC4 spec 2=51%*;TRPC4 spec=-27%*;HEK293 MPD ctr 2-1=13%*;HEK293 MPD ctr-1=-460%*
O=[N+]([O-])c1cc(Cl)cc(/C=N/NC(=S)Nc2ccc(S(=O)(=O)N3CCOCC3)cc2)c1O,-7.6*,i,i,26*,i,/,/,/,/,i,i,TRPC4 spec 2=57%*;TRPC4 spec=-24%*;HEK293 MPD ctr 2-1=i;HEK293 MPD ctr-1=-274%*
CCN(CC)CCNC(=O)c1[nH]c2ccc(OCc3ccccc3)cc2c1C,-7.5*,i,i,i,i,i,i,i,38%*,55%*,/,
Cn1c(-c2ccc3c(c2)OCO3)cnc1NCc1ccccc1,-5.8*,i,i,i,i,i,i,i,56%*,36%*,i,
CCCC(=O)N1CCCC(c2nc(-c3cccc(OC)c3)no2)C1 (stereo unspecified),i,i,i,i,i,/,/,/,/,/,/,
CN(C)CCNc1c2c(c(C#N)c3nc4ccccc4n13)CCCC2,-11*,i,i,i,i,/,/,/,/,73%*,i,TRPC4 spec 2=60%*;TRPC4 spec=-28%*;HEK293 MPD ctr 2-1=48%*;HEK293 MPD ctr-1=-384%*
COc1cc(C(C#N)N2CCC(c3ccccc3)=N2)ccc1O (stereo unspecified),i,i,i,i,i,/,/,/,/,/,/,
CN(C)c1ccc(N=Nc2cccc3ccoc23)cc1,-5.8*,i,i,i,i,i,i,i,41%*,i,i,
O=C(CCc1nc2ccccc2c(=O)[nH]1)N1CCN(C/C=C/c2ccccc2)CC1,i,i,i,i,i,/,/,/,/,/,/,
CCOc1cc(C2NC(=O)NC(C)=C2C(C)=O)cc(Cl)c1OCC(=O)O (stereo unspecified),i,i,i,i,i,/,/,/,/,/,/,
CN(c1ccc(C(=O)NCc2ccncc2)cc1)S(=O)(=O)c1ccc(Cl)cc1,i,i,i,i,i,/,/,/,/,/,/,
Cc1c(N(C)C)nc2ccccc2c1N,-10*,i,i,i,i,/,/,/,/,i,i,TRPC4 spec 2=44%*;TRPC4 spec=-18%*;HEK293 MPD ctr 2-1=i;HEK293 MPD ctr-1=-312%*
CCC1=NN(C(=O)c2ccc(Cl)cc2)C(O)(c2ccc(C)cc2)C1 (stereo unspecified),i,i,i,i,i,/,/,/,/,/,/,
Cc1cc(C(=O)CCC(=O)N(C)CC(=O)Nc2ccccc2Br)c(C)s1,i,i,i,i,i,/,/,/,/,/,/,
COCCN1CCN(C(=O)c2ccc3oc(CCc4ccccc4)nc3c2)CC1,i,i,i,i,i,/,/,/,/,/,/,
C=CCn1c(C)nnc1SCC(=O)Nc1oc(C)c2c(C)n[nH]c(=O)c12,i,i,i,i,i,/,/,/,/,/,/,
COc1cc(/C=C(\C#N)C(=O)c2c[nH]c3ccccc23)cc(OC)c1O,i,i,24*,i,i,256%*,i,72%*,i,i,88%*,
